Data from ChEMBL document CHEMBL1148641, “Design and synthesis of novel sulfonamide-containing bradykinin hB2 receptor antagonists. 1. Synthesis and SAR of alpha,alpha-dimethylglycine sulfonamides” (J Med Chem, 2006).

Experiments:
B2 bradykinin receptor [1] = molecular target: T1, B2 bradykinin receptor (Homo sapiens, UniProt P30411); experiment: Displacement of [3H]BK from human B2 receptor transfected in CHO cells; assay type: cell-based
T1 sequence (P30411 whole entry): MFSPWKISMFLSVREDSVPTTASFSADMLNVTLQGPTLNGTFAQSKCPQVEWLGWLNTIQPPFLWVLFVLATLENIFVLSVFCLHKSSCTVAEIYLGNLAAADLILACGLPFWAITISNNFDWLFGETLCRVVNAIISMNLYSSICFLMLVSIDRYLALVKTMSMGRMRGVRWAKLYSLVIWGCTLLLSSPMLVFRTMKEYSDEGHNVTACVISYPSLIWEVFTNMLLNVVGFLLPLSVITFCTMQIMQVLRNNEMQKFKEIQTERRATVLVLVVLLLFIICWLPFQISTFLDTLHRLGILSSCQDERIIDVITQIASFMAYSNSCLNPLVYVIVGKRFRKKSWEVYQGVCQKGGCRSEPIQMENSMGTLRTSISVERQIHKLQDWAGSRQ
Method in brief: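 Membranes from stably transfected CHO cells (100-150 µg/mL) incubated 60 min at room temperature with [³H]BK at 0.1-0.2 nM in TES buffer pH 7.4 with 1,10-phenanthroline, bacitracin and BSA, 1% DMSO final. Competitor 1 pM-10 µM; nonspecific binding with 1 µM BK. Filtration, scintillation counting; IC50 converted to pKi by Cheng-Prusoff.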

B2 bradykinin receptor [2] = molecular target: T1, B2 bradykinin receptor; experiment: Activity at human B2 receptor transfected in CHO cells assessed as ability to antagonize BK-induced inositol-phosphate accumulation; assay type: functional, cell-based; conditions: read-out: pA2 (converted)
Method in brief: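 Stably transfected CHO cells (1.8 × 10⁵/well) grown overnight at 37 °C, then labeled 24 h with [³H]myo-inositol (1 µCi/well). Antagonist preincubation 20 min at a nanomolar concentration, then BK 1 × 10^-11 to 1 × 10^-5 M for 40 min at 37 °C in LiCl-containing buffer, pH 7.4. IP1 radioactivity by liquid scintillation; pA₂ from EC50 concentration-ratios of sigmoidal fits.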

Cavia porcellus [3] = experiment: Inhibition of BK-induced bronchoconstriction in guinea pig intratracheally administered at 300 nmol/kg for 210 min; assay type: functional; conditions: inhaled or nasal, 3.5 h
Method in brief: (§1)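 Anesthetized guinea pigs given compound intratracheally at 300 nmol/kg. BK-induced bronchoconstriction and BK-induced hypotension followed over time after dosing.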

Cavia porcellus [4] = experiment: Reduction in hypotensive effect in guinea pig intratracheally administered at 300 nmol/kg for 60 min; assay type: functional; set-up: scale not given: the % may be the effect or the level left; method in brief: as §1

| Structure (SMILES) | Ki (B2 bradykinin receptor [1]) | Kb (B2 bradykinin receptor [2]) | other results |
| --- | --- | --- | --- |
| Cc1ccc2cccc(OCc3c(Cl)ccc(S(=O)(=O)NC(C)(C)C(=O)NCCCN=C(N)N)c3Cl)c2n1 | 39.8 nM |  |  |
| COCCNC(=O)C(C)(C)NS(=O)(=O)c1ccc(Cl)c(COc2cccc3ccc(C)nc23)c1Cl | 7940 nM |  |  |
| Cc1ccc2cccc(OCc3c(Cl)ccc(S(=O)(=O)NC(C)(C)C(=O)NCCCN4CCOCC4)c3Cl)c2n1 | 631 nM |  |  |
| Cc1ccc2cccc(OCc3c(Cl)ccc(S(=O)(=O)NC(C)(C)C(=O)NCCCNCc4ccc(Cl)cc4)c3Cl)c2n1 | 794 nM |  |  |
| Cc1ccc2cccc(OCc3c(Cl)ccc(S(=O)(=O)NC(C)(C)C(=O)NCCCNCc4ccc(O)cc4)c3Cl)c2n1 | 79.4 nM |  |  |
| Cc1ccc2cccc(OCc3c(Cl)ccc(S(=O)(=O)NC(C)(C)C(=O)NCCCCN)c3Cl)c2n1 | 200 nM |  |  |
| Cc1ccc2cccc(OCc3c(Cl)ccc(S(=O)(=O)NC(C)(C)C(=O)NCCCNCc4ccc(S(C)(=O)=O)cc4)c3Cl)c2n1 | 79.4 nM |  |  |
| Cc1ccc2cccc(OCc3c(Cl)ccc(S(=O)(=O)NC(C)(C)C(=O)N4CCCNCCC4)c3Cl)c2n1 | 100 nM |  |  |
| Cc1ccc2cccc(OCc3c(Cl)ccc(S(=O)(=O)NC(C)(C)C(=O)NCCCN4CCN(C)CC4)c3Cl)c2n1 | 251 nM |  |  |
| Cc1cc(C)c2cccc(OCc3c(Cl)ccc(S(=O)(=O)NC(C)(C)C(=O)N4CCN(C(=O)[C@@H](N)CCCCN(C)C)CC4)c3Cl)c2n1 |  | 3.16 nM |  |
| COCCCNC(=O)C(C)(C)NS(=O)(=O)c1ccc(Cl)c(COc2cccc3ccc(C)nc23)c1Cl | 398 nM |  |  |
| Cc1ccc2cccc(OCc3c(Cl)ccc(S(=O)(=O)NC(C)(C)C(=O)NCCN4CCOCC4)c3Cl)c2n1 | 2510 nM |  |  |
| Cc1ccc2cccc(OCc3c(Cl)ccc(S(=O)(=O)NC(C)(C)C(=O)NCCN4CCCCC4)c3Cl)c2n1 | 316 nM |  |  |
| Cc1ccc2cccc(OCc3c(Cl)ccc(S(=O)(=O)NC(C)(C)C(=O)NCCCN(C)C)c3Cl)c2n1 | 200 nM |  |  |
| Cc1ccc2cccc(OCc3c(Cl)ccc(S(=O)(=O)NC(C)(C)C(=O)NCc4ccccc4)c3Cl)c2n1 | > 10000 nM |  |  |
| Cc1ccc2cccc(OCc3c(Cl)ccc(S(=O)(=O)NC(C)(C)C(=O)NCC4CCNCC4)c3Cl)c2n1 | 158 nM |  |  |
| Cc1ccc2cccc(OCc3c(Cl)ccc(S(=O)(=O)NC(C)(C)C(=O)NCCCc4ccccc4)c3Cl)c2n1 | > 10000 nM |  |  |
| Cc1ccc2cccc(OCc3c(Cl)ccc(S(=O)(=O)NC(C)(C)C(=O)N=C(N)N)c3Cl)c2n1 | 63.1 nM |  |  |

| Structure (SMILES) | Ki (B2 bradykinin receptor [1]) | Kb (B2 bradykinin receptor [2]) | other results |
| --- | --- | --- | --- |
| Cc1ccc2cccc(OCc3c(Cl)ccc(S(=O)(=O)NC(C)(C)C(=O)NCCCNCc4ccccc4)c3Cl)c2n1 | 200 nM |  |  |
| Cc1ccc2cccc(OCc3c(Cl)ccc(S(=O)(=O)NC(C)(C)C(=O)NCCCNCc4c[nH]cn4)c3Cl)c2n1 | 158 nM |  |  |
| Cc1cc(C)c2cccc(OCc3c(Cl)ccc(S(=O)(=O)NC(C)(C)C(=O)NCCCN)c3Cl)c2n1 | 25.1 nM |  |  |
| Cc1ccc2cccc(OCc3c(Cl)ccc(S(=O)(=O)NC(C)(C)C(=O)NCCN)c3Cl)c2n1 | 100 nM |  |  |
| Cc1ccc2cccc(OCc3c(Cl)ccc(S(=O)(=O)NC(C)(C)C(=O)Nc4ccccc4)c3Cl)c2n1 | 7940 nM |  |  |
| Cc1ccc2cccc(OCc3c(Cl)ccc(S(=O)(=O)NC(C)(C)C(=O)NCCCNCc4ccc(C(N)=O)cc4)c3Cl)c2n1 | 126 nM |  |  |
| COc1ccc(CNCCCNC(=O)C(C)(C)NS(=O)(=O)c2ccc(Cl)c(COc3cccc4ccc(C)nc34)c2Cl)cc1 | 200 nM |  |  |
| Cc1ccc2cccc(OCc3c(Cl)ccc(S(=O)(=O)NC(C)(C)C(=O)NCCCNCc4ccoc4)c3Cl)c2n1 | 316 nM |  |  |
| Cc1ccc2cccc(OCc3c(Cl)ccc(S(=O)(=O)NC(C)(C)C(=O)NCCCN)c3Cl)c2n1 | 158 nM |  |  |
| Cc1ccc2cccc(OCc3c(Cl)ccc(S(=O)(=O)NC(C)(C)C(=O)NC4CCNCC4)c3Cl)c2n1 | 79.4 nM |  |  |
| Cc1ccc(CNCCCNC(=O)C(C)(C)NS(=O)(=O)c2ccc(Cl)c(COc3cccc4ccc(C)nc34)c2Cl)cc1 | 200 nM |  |  |
| Cc1ccc2cccc(OCc3c(Cl)ccc(S(=O)(=O)NC(C)(C)C(=O)N4CCNCC4)c3Cl)c2n1 | 25.1 nM |  |  |
| Cc1ccc2cccc(OCc3c(Cl)ccc(S(=O)(=O)NC(C)(C)C(=O)N4CCCNCC4)c3Cl)c2n1 | 25.1 nM |  |  |
| Cc1ccc2cccc(OCc3c(Cl)ccc(S(=O)(=O)NC(C)(C)C(=O)NCCCNCc4ccccn4)c3Cl)c2n1 | 39.8 nM |  |  |
| Cc1ccc2cccc(OCc3c(Cl)ccc(S(=O)(=O)NC(C)(C)C(=O)NCCCNC(=O)c4ccc(C(=N)N)cc4)c3Cl)c2n1 | 20 nM |  |  |
| Cc1ccc2cccc(OCc3c(Cl)ccc(S(=O)(=O)NC(C)(C)C(=O)NCCCNCc4ccc(N(C)C)cc4)c3Cl)c2n1 | 158 nM |  |  |
| Cc1ccc2cccc(OCc3c(Cl)ccc(S(=O)(=O)NC(C)(C)C(=O)NCCc4ccccc4)c3Cl)c2n1 | > 10000 nM |  |  |
| Cc1ccc2cccc(OCc3c(Cl)ccc(S(=O)(=O)NC(C)(C)C(=O)NCCCNCc4ccc(F)cc4)c3Cl)c2n1 | 398 nM |  |  |

More lines, main results first:

| Ki (B2 bradykinin receptor [1]) | Kb (B2 bradykinin receptor [2]) | Structure (SMILES) | other results |
| --- | --- | --- | --- |
| 1.58 nM | 7.94 nM | Cc1ccc2cccc(OCc3c(Cl)ccc(S(=O)(=O)NC(C)(C)C(=O)N4CCN(CCCCCCN=C(N)N)CC4)c3Cl)c2n1 |  |
| 0.398 nM | 0.794 nM | Cc1cc(C)c2cccc(OCc3c(Cl)ccc(S(=O)(=O)NC(C)(C)C(=O)N4CCN(C(=O)[C@@H](N)CCCN(C)C)CC4)c3Cl)c2n1 | inhibition in vivo at 0.3 µmol/kg (Cavia porcellus [3]): 80%; Activity (Cavia porcellus [4]): 30% |
| 1 nM | 2.51 nM | Cc1cc(C)c2cccc(OCc3c(Cl)ccc(S(=O)(=O)NC(C)(C)C(=O)N4CCN(C(=N)NCCCN)CC4)c3Cl)c2n1 |  |
| 0.398 nM | 25.1 nM | Cc1ccc2cccc(OCc3c(Cl)ccc(S(=O)(=O)NC(C)(C)C(=O)N4CCN(C(=O)[C@@H](N)CCCN(C)C)CC4)c3Cl)c2n1 |  |
| 2.51 nM | 20 nM | Cc1ccc2cccc(OCc3c(Cl)ccc(S(=O)(=O)NC(C)(C)C(=O)N4CCN(CCCCCCN)CC4)c3Cl)c2n1 |  |
| 1.58 nM | 11 nM | Cc1ccc2cccc(OCc3c(Cl)ccc(S(=O)(=O)NC(C)(C)C(=O)N4CCN(C(=N)NCCCN)CC4)c3Cl)c2n1 |  |
| 3.98 nM | 39.8 nM | Cc1ccc2cccc(OCc3c(Cl)ccc(S(=O)(=O)NC(C)(C)C(=O)N4CCN(C(=N)N)CC4)c3Cl)c2n1 |  |
| 0.794 nM |  | Cc1cc(C)c2cccc(OCc3c(Cl)ccc(S(=O)(=O)N4CCC[C@@H]4C(=O)NCCCNC(=O)c4ccc(C(=N)N)cc4)c3Cl)c2n1 |  |
| 10 nM | 20 nM | CC(=O)N[C@@H](CCCCN(C)C)C(=O)N1CCN(C(=O)C(C)(C)NS(=O)(=O)c2ccc(Cl)c(COc3cccc4ccc(C)nc34)c2Cl)CC1 |  |
| 0.631 nM | 39.8 nM | Cc1ccc2cccc(OCc3c(Cl)ccc(S(=O)(=O)NC(C)(C)C(=O)N4CCN(C(=O)C[C@@H](N)CCCCN(C)C)CC4)c3Cl)c2n1 |  |
| 0.631 nM | 2.51 nM | Cc1cc(C)c2cccc(OCc3c(Cl)ccc(S(=O)(=O)NC(C)(C)C(=O)N4CCN(C(=O)C[C@@H](N)CCCN(C)C)CC4)c3Cl)c2n1 |  |
| 20 nM |  | Cc1ccc2cccc(OCc3c(Cl)ccc(S(=O)(=O)NC(C)(C)C(=O)NCCN=C(N)N)c3Cl)c2n1 |  |
| 0.794 nM | 39.8 nM | Cc1ccc2cccc(OCc3c(Cl)ccc(S(=O)(=O)NC(C)(C)C(=O)N4CCN(C(=O)C[C@@H](N)CCCN(C)C)CC4)c3Cl)c2n1 |  |
| 2 nM | 11.2 nM | Cc1ccc2cccc(OCc3c(Cl)ccc(S(=O)(=O)NC(C)(C)C(=O)N4CCN(C(=O)[C@@H](N)CCCCN(C)C)CC4)c3Cl)c2n1 |  |
| 1 nM | 7.94 nM | Cc1ccc2cccc(OCc3c(Cl)ccc(S(=O)(=O)NC(C)(C)C(=O)N4CCN(C(=N)NCCCCCCN)CC4)c3Cl)c2n1 |  |
| 10 nM | 39.8 nM | Cc1ccc2cccc(OCc3c(Cl)ccc(S(=O)(=O)NC(C)(C)C(=O)N4CCN(CCN=C(N)N)CC4)c3Cl)c2n1 |  |
| 0.501 nM | 2.51 nM | Cc1cc(C)c2cccc(OCc3c(Cl)ccc(S(=O)(=O)NC(C)(C)C(=O)N4CCN(C(=O)C[C@@H](N)CCCCN(C)C)CC4)c3Cl)c2n1 |  |
| 7.94 nM |  | Cc1cc(C)c2cccc(OCc3c(Cl)ccc(S(=O)(=O)NC(C)(C)C(=O)NCCCNc4ccc(C(=N)N)cc4)c3Cl)c2n1 |  |
| 3.98 nM | 25.1 nM | Cc1ccc2cccc(OCc3c(Cl)ccc(S(=O)(=O)NC(C)(C)C(=O)N4CCN(C(=O)CN5CCNCC5)CC4)c3Cl)c2n1 |  |
| 1.26 nM | 7.94 nM | Cc1ccc2cccc(OCc3c(Cl)ccc(S(=O)(=O)NC(C)(C)C(=O)N4CCN(C(=O)C[C@@H](N)CCCCN=C(N)N)CC4)c3Cl)c2n1 |  |
